Measured values reported in ChEMBL document CHEMBL3085638, “Synthesis of novel ciprofloxacin analogues and evaluation of their anti-proliferative effect on human cancer cell lines” (2013).
Calls of active or inactive are those of the source. The calls are words filed in the database; no cut-off is given here.

Legend:
HCT-116 [1] = experiment: Antiproliferative activity against human HCT116 cells assessed as cell viability at 50 uM after 72 hrs by CellTiter assay relative to DMSO control; assay type: functional; conditions: HCT-116, 72 h, read-out: Activity
In short: (§1)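 ATCC-derived cells kept in EMEM with 10% FBS and 1% penicillin/streptomycin at 37 °C under 5% CO2. At 75–80% confluency, 5000 cells/well were seeded, then after 72 h exposed to 50 µM compound in triplicate for 72 h. CellTiter 96 AQueous One reagent was added for 1 h at 37 °C and formazan A490 read, with cell-free medium plus reagent as blank. Results are % of untreated control.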

MDA-MB-468 [2] = experiment: Antiproliferative activity against human MDA-MB-468 cells assessed as cell viability at 50 uM after 72 hrs by CellTiter assay relative to DMSO control; assay type: functional; conditions: MDA-MB-468, 72 h, read-out: Activity; in short: as §1
CCRF-CEM [3] = experiment: Antiproliferative activity against human CCRF-CEM cells assessed as cell viability at 50 uM after 72 hrs by CellTiter assay relative to DMSO control; assay type: functional; conditions: read-out: Activity; in short: as §1
HCT-116 [4] = experiment: Antiproliferative activity against human HCT116 cells assessed as cell viability at 10 uM after 72 hrs by CellTiter assay; assay type: functional, cell-based
In short: (§2)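 Doxorubicin was the positive control at 10 µM. ATCC cells were grown in EMEM with 10% FBS and 1% penicillin/streptomycin at 37 °C under 5% CO2, seeded at 5000 cells/well, and treated 72 h after seeding for a 72 h exposure. Viability was read by CellTiter 96 AQueous One reagent (1 h, 37 °C) as A490, minus a cell-free blank, and expressed as % of untreated control.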

CCRF-CEM [5] = experiment: Antiproliferative activity against human CCRF-CEM cells assessed as cell viability at 10 uM after 72 hrs by CellTiter assay; assay type: functional, cell-based; in short: as §2
MDA-MB-468 [6] = experiment: Antiproliferative activity against human MDA-MB-468 cells assessed as cell viability at 10 uM after 72 hrs by CellTiter assay; assay type: functional, cell-based; in short: as §2
CCRF-CEM [7] = experiment: Antiproliferative activity against human CCRF-CEM cells assessed as cell viability at 50 uM after 24 hrs by CellTiter assay relative to DMSO control; assay type: functional; conditions: read-out: Activity
CCRF-CEM [8] = experiment: Antiproliferative activity against human CCRF-CEM cells assessed as cell viability at 50 uM by CellTiter assay relative to DMSO control; assay type: functional, cell-based
CCRF-CEM [9] = experiment: Antiproliferative activity against human CCRF-CEM cells assessed as cell viability at 50 uM after 96 hrs by CellTiter assay relative to DMSO control; assay type: functional; conditions: read-out: Activity
CCRF-CEM [10] = experiment: Antiproliferative activity against human CCRF-CEM cells assessed as cell viability at 50 uM after 48 hrs by CellTiter assay relative to DMSO control; assay type: functional; conditions: read-out: Activity

O=C(O)c1cn(C2CC2)c2cc(N3CCN(C(=O)CN4CCN(c5ccc(F)c(F)c5)CC4)CC3)c(F)cc2c1=O
viability at 50 µM (HCT-116 [1]): 35%
viability at 50 µM (MDA-MB-468 [2]): 35%
viability at 50 µM (CCRF-CEM [3]): 35%

O=C(O)c1cn(C2CC2)c2cc(N3CCN(C(=O)CN4CCN(C(c5ccccc5)c5ccccc5)CC4)CC3)c(F)cc2c1=O
viability at 50 µM (MDA-MB-468 [2]): ≤ 35%

COc1cccc2c1C(=O)c1c(O)c3c(c(O)c1C2=O)C[C@@](O)(C(=O)CO)C[C@@H]3O[C@H]1C[C@H](N)[C@H](O)[C@H](C)O1
Activity (HCT-116 [4]): Active
Activity (CCRF-CEM [5]): Active
Activity (MDA-MB-468 [6]): Active

O=C(O)c1cn(C2CC2)c2cc(N3CCN(C(=O)CN4CCN(C(c5ccc(F)cc5)c5ccc(F)cc5)CC4)CC3)c(F)cc2c1=O
viability at 50 µM (CCRF-CEM [7]): 19%
Activity (CCRF-CEM [8]; TDE = time-dependent effect): tde
viability at 50 µM (HCT-116 [1]): 35%
viability at 50 µM (CCRF-CEM [9]): 43%
viability at 50 µM (CCRF-CEM [10]): 27%
viability at 50 µM (MDA-MB-468 [2]): 35%
viability at 50 µM (CCRF-CEM [3]): 38%

O=C(O)c1cn(C2CC2)c2cc(N3CCNCC3)c(F)cc2c1=O
Activity (CCRF-CEM [8]): Active
